From ChEMBL document CHEMBL2375357, “Design, synthesis and cytotoxicity of cell death mechanism of rotundic acid derivatives” (Bioorg Med Chem Lett, 2013)
The source made the active and inactive calls. The calls are words filed in the database; no cut-off is given here.

Legend:
Format in all cases: functional, cell-based
NCI-H446 = test: Cytotoxicity against human NCI-H446 cells after 24 hrs by MTT assay; conditions: NCI-H446, 24 h
Outline: (§1)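 MTT antiproliferative assay on human tumour lines A-375 (melanoma), SPC-A1 (lung adenocarcinoma), HeLa (cervical), HepG2 (hepatoma) and NCI-H446 (small cell lung cancer). Parent rotundic acid run alongside as positive control. IC50 given as mean ± SD, n = 3, each experiment repeated at least three times. Values above 100 μM reported as >100.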

HeLa [1] = test: Cytotoxicity against human HeLa cells after 24 hrs by MTT assay; outline: as §1
HepG2 = test: Cytotoxicity against human HepG2 cells after 24 hrs by MTT assay; conditions: HepG2, 24 h; outline: as §1
A-375 = test: Cytotoxicity against human A375 cells after 24 hrs by MTT assay; conditions: A-375, 24 h; outline: as §1
[2] = Cytotoxicity against human SPC-A1 cells after 24 hrs by MTT assay; conditions: SPCA1, 24 h; outline: as §1
HeLa [3] = test: Induction of apoptosis in human HeLa cells assessed as increase in caspase 3 cleavage after 24 hrs by Western blot analysis
Outline: (§2)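 HeLa cells treated 24 h at 10, 20 and 40 μM. Cisplatin (10 μg/ml) served as positive-control treatment, with an untreated control group for comparison. Bax, Bcl-2, cytochrome C, caspase-3 and cleaved caspase-3 protein levels detected by western blot. Bax/Bcl-2 ratio derived from the band levels. Significance tested against the control group.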

HeLa [4] = test: Induction of apoptosis in human HeLa cells assessed as increase in caspase 3 expression at 10 to 40 uM after 24 hrs by Western blot analysis; outline: as §2
HeLa [5] = test: Induction of apoptosis in human HeLa cells assessed as increase in ratio of Bax to Bcl2 expression after 24 hrs by Western blot analysis; outline: as §2
HeLa [6] = test: Induction of apoptosis in human HeLa cells assessed as increase in cytochrome C expression after 24 hrs by Western blot analysis; outline: as §2
HeLa [7] = test: Induction of apoptosis in human HeLa cells assessed as increase in Bax expression after 24 hrs by Western blot analysis; outline: as §2
HeLa [8] = test: Induction of apoptosis in human HeLa cells assessed as decrease in Bcl2 expression after 24 hrs by Western blot analysis; outline: as §2

Compound: CC(=O)OCCNC(=O)[C@]12CC[C@@H](C)[C@@](C)(O)[C@H]1C1=CC[C@@H]3[C@@]4(C)CC[C@H](OC(C)=O)[C@@](C)(COC(C)=O)[C@@H]4CC[C@@]3(C)[C@]1(C)CC2
- IC50 (NCI-H446): 18.6 µM
- IC50 (HeLa [1]): 5.39 µM
- IC50 (HepG2): 4.44 µM
- IC50 (A-375): 4.17 µM
- IC50 [2]: 9.37 µM

Compound: C[C@@H]1CC[C@]2(C(=O)NCc3ccccc3)CC[C@]3(C)C(=CC[C@@H]4[C@@]5(C)CC[C@H](O)[C@@](C)(CO)[C@@H]5CC[C@]43C)[C@@H]2[C@]1(C)O
- IC50 (NCI-H446): > 100 µM
- IC50 (HeLa [1]): 28.1 µM
- IC50 (HepG2): > 100 µM
- IC50 (A-375): > 100 µM
- IC50 [2]: > 100 µM

Compound: CC(=O)OC[C@@]1(C)[C@@H]2CC[C@]3(C)[C@H](CC=C4[C@H]5[C@](C(=O)Nc6ccccc6)(CC[C@@H](C)[C@@]5(C)O)CC[C@]43C)[C@@]2(C)CC[C@@H]1OC(C)=O
- IC50 (NCI-H446): 24.8 µM
- IC50 (HeLa [1]): 15.8 µM
- IC50 (HepG2): 22.2 µM
- IC50 (A-375): 17.7 µM
- IC50 [2]: 16.2 µM

Compound: CC(CO)NC(=O)[C@]12CC[C@@H](C)[C@@](C)(O)[C@H]1C1=CC[C@@H]3[C@@]4(C)CC[C@H](O)[C@@](C)(CO)[C@@H]4CC[C@@]3(C)[C@]1(C)CC2 (stereo partly specified)
- IC50 (NCI-H446): 39.8 µM
- IC50 (HeLa [1]): 28.8 µM
- IC50 (HepG2): 55.1 µM
- IC50 (A-375): 35.5 µM
- IC50 [2]: > 100 µM

Compound: CC(=O)OCC(C)NC(=O)[C@]12CC[C@@H](C)[C@@](C)(O)[C@H]1C1=CC[C@@H]3[C@@]4(C)CC[C@H](OC(C)=O)[C@@](C)(COC(C)=O)[C@@H]4CC[C@@]3(C)[C@]1(C)CC2 (stereo partly specified)
- IC50 (NCI-H446): 14.7 µM
- IC50 (HeLa [1]): 5.3 µM
- IC50 (HepG2): 9.12 µM
- IC50 (A-375): 5.1 µM
- IC50 [2]: 18.9 µM

Compound: C[C@@H]1CC[C@]2(C(=O)O)CC[C@]3(C)C(=CC[C@@H]4[C@@]5(C)CC[C@H](O)[C@@](C)(CO)[C@@H]5CC[C@]43C)[C@@H]2[C@]1(C)O [ROTUNDIC ACID]
- IC50 (NCI-H446): 11.4 µM
- IC50 (HeLa [1]): 31.9 µM
- IC50 (HepG2): 7.33 µM
- IC50 (A-375): 16.6 µM
- IC50 [2]: 84 µM

Compound: CC(=O)OCc1ccccc1NC(=O)[C@]12CC[C@@H](C)[C@@](C)(O)[C@H]1C1=CC[C@@H]3[C@@]4(C)CC[C@H](OC(C)=O)[C@@](C)(COC(C)=O)[C@@H]4CC[C@@]3(C)[C@]1(C)CC2
- IC50 (NCI-H446): 69.7 µM
- IC50 (HeLa [1]): 4.27 µM
- IC50 (HepG2): 12.3 µM
- IC50 (A-375): 9.12 µM
- IC50 [2]: 13.2 µM

Compound: CC(=O)OC[C@@]1(C)[C@@H]2CC[C@]3(C)[C@H](CC=C4[C@H]5[C@](C(=O)NCCCO)(CC[C@@H](C)[C@@]5(C)O)CC[C@]43C)[C@@]2(C)CC[C@@H]1OC(C)=O
- IC50 (NCI-H446): 5.08 µM
- IC50 (HeLa [1]): 6.97 µM
- IC50 (HepG2): 5.49 µM
- IC50 (A-375): 3.28 µM
- IC50 [2]: 13.4 µM

Compound: C[C@@H]1CC[C@]2(C(=O)NCCCO)CC[C@]3(C)C(=CC[C@@H]4[C@@]5(C)CC[C@H](O)[C@@](C)(CO)[C@@H]5CC[C@]43C)[C@@H]2[C@]1(C)O
- IC50 (NCI-H446): 20.9 µM
- IC50 (HeLa [1]): 17.7 µM
- IC50 (HepG2): 77.3 µM
- IC50 (A-375): 12.5 µM
- IC50 [2]: 83.2 µM

Compound: CC(=O)OC[C@@]1(C)[C@@H]2CC[C@]3(C)[C@H](CC=C4[C@H]5[C@](C(=O)NCCO)(CC[C@@H](C)[C@@]5(C)O)CC[C@]43C)[C@@]2(C)CC[C@@H]1OC(C)=O
- Activity (HeLa [3]): Dose-dependent effect
- Activity (HeLa [4]): Active
- Activity (HeLa [5]): Dose-dependent effect
- Activity (HeLa [6]): Active
- Activity (HeLa [7]): Dose-dependent effect
- Activity (HeLa [8]): Dose-dependent effect
- IC50 (NCI-H446): 6.67 µM
- IC50 (HeLa [1]): 2.83 µM
- IC50 (HepG2): 4.4 µM
- IC50 (A-375): 5.49 µM
- IC50 [2]: 3.61 µM

Compound: CC(=O)OCCCNC(=O)[C@]12CC[C@@H](C)[C@@](C)(O)[C@H]1C1=CC[C@@H]3[C@@]4(C)CC[C@H](OC(C)=O)[C@@](C)(COC(C)=O)[C@@H]4CC[C@@]3(C)[C@]1(C)CC2
- IC50 (NCI-H446): 12.8 µM
- IC50 (HeLa [1]): 4.31 µM
- IC50 (HepG2): 12 µM
- IC50 (A-375): 10.1 µM
- IC50 [2]: 12 µM

Compound: C[C@@H]1CC[C@]2(C(=O)Nc3ccccc3CO)CC[C@]3(C)C(=CC[C@@H]4[C@@]5(C)CC[C@H](O)[C@@](C)(CO)[C@@H]5CC[C@]43C)[C@@H]2[C@]1(C)O
- IC50 (NCI-H446): 14 µM
- IC50 (HeLa [1]): 12.3 µM
- IC50 (HepG2): > 100 µM
- IC50 (A-375): 19 µM
- IC50 [2]: > 100 µM

Compound: CC(=O)OC[C@@]1(C)[C@@H]2CC[C@]3(C)[C@H](CC=C4[C@H]5[C@](C(=O)O)(CC[C@@H](C)[C@@]5(C)O)CC[C@]43C)[C@@]2(C)CC[C@@H]1OC(C)=O
- IC50 (NCI-H446): 7.11 µM
- IC50 (HeLa [1]): 13.1 µM
- IC50 (HepG2): 6.85 µM
- IC50 (A-375): 11.4 µM
- IC50 [2]: 23.2 µM

Compound: CC(=O)OC[C@@]1(C)[C@@H]2CC[C@]3(C)[C@H](CC=C4[C@H]5[C@](C(=O)NC(C)CO)(CC[C@@H](C)[C@@]5(C)O)CC[C@]43C)[C@@]2(C)CC[C@@H]1OC(C)=O (stereo partly specified)
- IC50 (NCI-H446): 5.51 µM
- IC50 (HeLa [1]): 11.3 µM
- IC50 (HepG2): 7.3 µM
- IC50 (A-375): 4.77 µM
- IC50 [2]: 12.9 µM

Compound: C[C@@H]1CC[C@]2(C(=O)Nc3ccccc3)CC[C@]3(C)C(=CC[C@@H]4[C@@]5(C)CC[C@H](O)[C@@](C)(CO)[C@@H]5CC[C@]43C)[C@@H]2[C@]1(C)O
- IC50 (NCI-H446): 70.8 µM
- IC50 (HeLa [1]): 23.2 µM
- IC50 (HepG2): 64.7 µM
- IC50 (A-375): 70.8 µM
- IC50 [2]: > 100 µM

Compound: C[C@@H]1CC[C@]2(C(=O)NCCO)CC[C@]3(C)C(=CC[C@@H]4[C@@]5(C)CC[C@H](O)[C@@](C)(CO)[C@@H]5CC[C@]43C)[C@@H]2[C@]1(C)O
- IC50 (NCI-H446): 24.7 µM
- IC50 (HeLa [1]): > 100 µM
- IC50 (HepG2): 45.6 µM
- IC50 (A-375): 21.4 µM
- IC50 [2]: > 100 µM

Compound: CC(=O)OC[C@@]1(C)[C@@H]2CC[C@]3(C)[C@H](CC=C4[C@H]5[C@](C(=O)Nc6ccccc6CO)(CC[C@@H](C)[C@@]5(C)O)CC[C@]43C)[C@@]2(C)CC[C@@H]1OC(C)=O
- IC50 (NCI-H446): 7.03 µM
- IC50 (HeLa [1]): 3.32 µM
- IC50 (HepG2): 4.45 µM
- IC50 (A-375): 3.71 µM
- IC50 [2]: 8.09 µM

Compound: CC(=O)OC[C@@]1(C)[C@@H]2CC[C@]3(C)[C@H](CC=C4[C@H]5[C@](C(=O)NCc6ccccc6)(CC[C@@H](C)[C@@]5(C)O)CC[C@]43C)[C@@]2(C)CC[C@@H]1OC(C)=O
- IC50 (NCI-H446): 26.9 µM
- IC50 (HeLa [1]): 19.2 µM
- IC50 (HepG2): 19.5 µM
- IC50 (A-375): 13.7 µM
- IC50 [2]: 12.1 µM
